{"source": "paper PMC9065697", "about": "(RSC Advances, 2019)", "key": {"[1]": {"test": "Solubility and aggregation state", "assay_type": "physicochemical", "settings": "2 μM in DMF and in PBS with 0.01% Tween 80 (v/v); intense, sharp Q band at 672 nm (DMF) or 680 nm (PBS); UV-Vis"}, "[2]": {"system": "HT29 human colorectal adenocarcinoma cells", "test": "Cellular uptake by confocal fluorescence microscopy", "assay_type": "cell-based", "settings": "2 μM for 10 min at 37 °C, then 6 h in drug-free medium at 4 °C", "outline": "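HT29 cells (about 2 × 10^5, RPMI with 10% FBS) were seeded on confocal dishes and left overnight at 37 °C, 5% CO2. They were exposed to 2 μM test compound for 10 min at 37 °C, washed three times with PBS, then held in drug-free medium for 6 h at 4 °C or 37 °C. Bright-field and fluorescence images were taken by confocal microscopy.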"}, "HT29 cells [3]": {"system": "HT29 cells", "test": "Photocytotoxicity, MTT assay", "assay_type": "cell-based, human", "settings": "absence of light, both incubation conditions", "outline": "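HT29 cells (1 × 10^4 per well) were plated overnight. A DMSO stock of test compound was diluted in medium and applied for 10 min at 37 °C. Cells were rinsed with PBS, refed, and held 0 or 6 h with no red-light illumination. MTT (3 mg mL−1 in PBS) was added for 4 h, DMSO added, and A490 read. Viability is relative to compound-free control wells, averaged over 4 data points.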"}, "HT29 cells [4]": {"system": "HT29 cells", "test": "Annexin V-GFP/PI costaining assay", "assay_type": "cell-based, human", "settings": "0.5 μM for 10 min"}, "[5]": {"test": "In vivo biodistribution by near-infrared fluorescence imaging", "parameters": "species or system mouse", "settings": "mouse, in vivo, iv, 20 nmol", "outline": "(§1)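 Female Balb/c nude mice (20–25 g) carried subcutaneous HT29 tumours on the back (about 1 × 10^7 cells in HBSS) grown to 60–100 mm3. They received 20 nmol test compound in water with 1% DMSO by tail-vein injection. NIR imaging (ex 680 nm, em ≥700 nm) ran from pre-dose to 48 h. At 48 h, tumour, heart, lung, spleen, kidney and liver were assayed for fluorescence per unit area and reported as tumour/organ ratio. Data are mean ± SD, n = 4.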"}, "[6]": {"system": "HT29 tumour-bearing nude mice", "test": "In vivo biodistribution by near-infrared fluorescence imaging", "parameters": "species or system mouse", "settings": "20 nmol intravenous; for Fluorescence intensity in the tumour area over time: imaged over 48 h, four mice per conjugate", "outline": "as §1"}, "[7]": {"settings": "reference standard in DMF; cited from earlier work"}, "[8]": {"settings": "reference standard in DMF; cited from earlier work", "remark": "listed apart in the source"}, "[9]": {"system": "A431 human epidermoid carcinoma cells", "settings": "read-out: IC50 (photocytotoxicity); cited from earlier work"}}, "note": "Peptide text beside a SMILES is read from it. * marks the point of attachment. X1 = O=C(c1ccc(Oc2ccc3c4nc5nc(nc6[nH]c(nc7nc(nc([nH]4)c3c2)-c2ccccc2-7)c2ccccc62)-c2ccccc2-5)cc1)*"}
{"molecule": "N=C(N)NCCC[C@H](NC(=O)[C@@H](N)CCC(N)=O)C(=O)N[C@@H](Cc1c[nH]cn1)C(=O)N[C@@H](CCCCN)C(=O)N1CCC[C@H]1C(=O)N[C@@H](CCCNC(=N)N)C(=O)N[C@@H](CCC(=O)O)C(=O)NCC(=O)NCC(=O)NCC(=O)NCC(=O)N[C@@H](CO)C(=O)N[C@@H](CCCCNC(=O)c1ccc(Oc2ccc3c4nc5nc(nc6[nH]c(nc7nc(nc([nH]4)c3c2)-c2ccccc2-7)c2ccccc62)-c2ccccc2-5)cc1)C(N)=O", "note": "[compound 4] (H-QRHKPREGGGGSK(X1)-NH2)", "values": [{"measurement": "Solubility and aggregation state from the Q band", "setting": "[1]", "value": "soluble and remained non-aggregated in both media"}, {"measurement": "Internalisation on post-incubation at 4 °C", "setting": "[2]", "value": "internalisation was not significant"}, {"measurement": "Dark toxicity", "setting": "HT29 cells [3]", "value": "did not show significant dark toxicity"}, {"measurement": "Cell-death pathway, PDT effect on the cell membrane", "setting": "HT29 cells [4]; irradiated immediately (λ > 610 nm, 18 mW cm^-2, 20 min)", "value": "cell necrosis"}, {"measurement": "Cell-death pathway, PDT effect after internalisation", "setting": "HT29 cells [4]; then 6 h post-incubation before irradiation (λ > 610 nm, 18 mW cm^-2, 20 min)", "value": "mainly through apoptosis"}, {"measurement": "tissue to tissue ratio at 48 h", "setting": "[5]", "value": "< 1"}, {"measurement": "Fluorescence intensity in the tumour area over time", "setting": "[6]", "value": "increased along with time"}]}
{"molecule": "EPRQRHKGGGGSK [compound 5]", "values": [{"measurement": "Tumour selectivity (tumour/organ ratio) compared with conjugate 4", "setting": "[6]; ex vivo at 48 h, four mice", "value": "consistently lower for all the organs"}, {"measurement": "Fluorescence intensity in the tumour area over time", "setting": "[6]", "value": "remained weak throughout the period"}]}
{"molecule": "[Zn+2].c1ccc2c(c1)-c1nc-2nc2[n-]c(nc3nc([n-]c4nc(n1)-c1ccccc1-4)-c1ccccc1-3)c1ccccc21", "note": "[ZnPc, zinc(II) phthalocyanine]", "values": [{"measurement": "Fluorescence quantum yield ΦF", "setting": "[7]", "value": 0.28}, {"measurement": "Singlet oxygen quantum yield ΦΔ", "setting": "[8]", "value": 0.56}]}
{"molecule": "GYHWYGYTPQNVI [GE11 conjugate]", "values": [{"measurement": "IC50", "setting": "[9]", "value": 14, "unit": "µM"}]}
